Square brackets hold non-standard residues; d marks the D form. Peptide text beside a SMILES is read from it. * marks the point of attachment. X1 = CC(C)C[C@@H](C(=O)*)N1C(=O)N[C@H](Cc2c[nH]c3ccccc23)C1=O
What was measured:
[1] = target: T1, Gonadotropin-releasing hormone receptor (Rattus norvegicus, UniProt P30969); assay: Inhibition constant for the displacement of specific binding of [125I][D-Lys6]-GnRH (Kd=177 pM) bound to rat pituitary membranes; assay type: cell membranes, Membrane
T1 sequence (P30969 whole entry): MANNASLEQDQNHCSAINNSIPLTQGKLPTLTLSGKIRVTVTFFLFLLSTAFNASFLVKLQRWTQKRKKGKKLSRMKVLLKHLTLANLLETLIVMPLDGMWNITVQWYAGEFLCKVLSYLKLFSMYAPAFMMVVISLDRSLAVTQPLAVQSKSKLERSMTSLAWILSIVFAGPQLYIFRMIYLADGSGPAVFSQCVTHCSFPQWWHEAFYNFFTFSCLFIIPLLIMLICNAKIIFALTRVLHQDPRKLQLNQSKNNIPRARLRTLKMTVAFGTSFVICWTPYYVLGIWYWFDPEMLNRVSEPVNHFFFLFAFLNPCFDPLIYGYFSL
Method in brief: (§1)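 Membranes from proestrous Wistar-derived rat pituitaries (25 μg protein/tube) incubated 90 min at 4 °C with 23.5 pM 125I-[D-Lys6]GnRH plus increasing unlabeled peptide (up to 10 μM, DMSO ≤1%) in 10 mM Tris-HCl/0.1% BSA. Filtration on GF/C, gamma counting. Nonspecific binding from 1 μM [D-Lys6]GnRH. Ki fitted from displacement curves; two experiments in triplicate, mean ± SEM.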

[2] = target: T1, Gonadotropin-releasing hormone receptor; assay: Inhibition constant for the displacement of specific binding of [125I][D-Lys6]-GnRH (Kd=177 pM) bound to rat pituitary membranes; No significant binding at 10 uM; assay type: cell membranes, Membrane; method in brief: as §1
Endothelin receptor = target: T2, Endothelin receptor (Rattus norvegicus, UniProt P26684+P21451); assay: Inhibition constant for the displacement of specific binding of [125I]-ET (Kd=2 nM) bound to rat pituitary membrane; assay type: tissue-based, Pituitary gland
T2 sequence (P26684 whole entry): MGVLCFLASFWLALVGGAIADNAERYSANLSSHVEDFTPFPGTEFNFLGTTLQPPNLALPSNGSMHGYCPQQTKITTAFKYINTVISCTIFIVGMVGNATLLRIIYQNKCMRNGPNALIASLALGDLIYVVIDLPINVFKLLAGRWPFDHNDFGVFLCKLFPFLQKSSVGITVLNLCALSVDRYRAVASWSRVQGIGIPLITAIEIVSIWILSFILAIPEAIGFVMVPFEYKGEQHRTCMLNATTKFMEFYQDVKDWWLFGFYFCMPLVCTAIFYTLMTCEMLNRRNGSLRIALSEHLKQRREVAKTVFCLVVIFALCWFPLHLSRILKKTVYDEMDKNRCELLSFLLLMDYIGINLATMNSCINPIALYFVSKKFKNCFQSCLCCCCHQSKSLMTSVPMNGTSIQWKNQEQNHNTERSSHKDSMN
T2 sequence (P21451 whole entry): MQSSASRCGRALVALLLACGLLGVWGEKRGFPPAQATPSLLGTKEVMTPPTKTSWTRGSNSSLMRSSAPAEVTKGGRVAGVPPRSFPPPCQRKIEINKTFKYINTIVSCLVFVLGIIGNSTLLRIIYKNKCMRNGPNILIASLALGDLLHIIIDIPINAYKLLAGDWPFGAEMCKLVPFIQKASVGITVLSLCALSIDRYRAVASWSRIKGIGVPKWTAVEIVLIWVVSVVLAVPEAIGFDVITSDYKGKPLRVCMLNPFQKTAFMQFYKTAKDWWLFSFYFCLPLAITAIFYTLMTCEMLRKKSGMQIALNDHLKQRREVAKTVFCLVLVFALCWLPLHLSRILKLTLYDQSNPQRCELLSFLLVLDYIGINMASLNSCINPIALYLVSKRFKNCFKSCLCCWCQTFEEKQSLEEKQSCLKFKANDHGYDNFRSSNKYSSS

Structure (SMILES)	Ki [1]	Ki [2]	Ki (Endothelin receptor)
CC[C@H](C)[C@H](N)C(=O)N[C@H](C(=O)N[C@@H](Cc1c[nH]c2ccccc12)C(=O)N[C@H](Cc1c[nH]cn1)C(=O)N[C@@H](CC(C)C)C(=O)N[C@@H](CC(=O)O)C(=O)O)[C@@H](C)CC	0.5 µM	–	–
CC[C@H](C)[C@H](N)C(=O)N[C@H](C(=O)N[C@@H](Cc1ccccc1)C(=O)N[C@H](Cc1c[nH]c2ccccc12)C(=O)N[C@@H](CC(C)C)C(=O)N[C@@H](CC(=O)O)C(=O)O)[C@@H](C)CC	–	Not Active	–
CC[C@H](C)[C@H](N)C(=O)N[C@H](C(=O)N[C@@H](Cc1c[nH]c2ccccc12)C(=O)N[C@H](Cc1c[nH]c2ccccc12)C(=O)N[C@@H](CC(C)C)C(=O)N[C@@H](CC(=O)O)C(=O)O)[C@@H](C)CC	0.7 µM	–	–
CC[C@H](C)[C@H](N)C(=O)N[C@H](C(=O)N[C@@H](Cc1c[nH]cn1)C(=O)N[C@H](Cc1c[nH]c2ccccc12)C(=O)N[C@@H](CC(C)C)C(=O)N[C@@H](CC(=O)O)C(=O)O)[C@@H](C)CC	–	Not Active	–
CC[C@H](C)[C@H](N)C(=O)N[C@H](C(=O)N[C@@H](Cc1c[nH]c2ccccc12)C(=O)N[C@@H](Cc1c[nH]c2ccccc12)C(=O)N[C@@H](CC(C)C)C(=O)N[C@@H](CC(=O)O)C(=O)O)[C@@H](C)CC	4 µM	–	–
CC[C@H](C)[C@H](N)C(=O)N[C@H](C(=O)N[C@@H](Cc1c[nH]c2ccccc12)C(=O)N[C@H](C)C(=O)N[C@@H](CC(C)C)C(=O)N[C@@H](CC(=O)O)C(=O)O)[C@@H](C)CC	> 10 µM	–	–
CC[C@H](C)[C@H](N)C(=O)N[C@H](C(=O)N[C@@H](Cc1c[nH]c2ccccc12)C(=O)N[C@H](Cc1ccccc1)C(=O)N[C@@H](CC(C)C)C(=O)N[C@@H](CC(=O)O)C(=O)O)[C@@H](C)CC	8 µM	–	–
CC[C@H](C)[C@H](NC(=O)[C@H](CCCNC(=N)N)NC(=O)[C@H](CC(C)C)NC(=O)[C@@H](Cc1c[nH]c2ccccc12)NC(C)=O)C(=O)N[C@H](C(=O)N[C@@H](Cc1c[nH]c2ccccc12)C(=O)O)[C@@H](C)CC	2 µM	–	–
CC[C@H](C)[C@@H]1NC(=O)CSC[C@@H](C(=O)O)NC(=O)[C@H](CC(C)C)NC(=O)[C@@H](Cc2c[nH]c3ccccc23)NC(=O)[C@H](Cc2c[nH]c3ccccc23)NC(=O)[C@H]([C@@H](C)CC)NC1=O	0.32 µM	–	–
CC[C@H](C)[C@@H]1NC(=O)[C@H](CC(=O)O)NC(=O)[C@H](CC(C)C)NC(=O)[C@@H](Cc2c[nH]c3ccccc23)NC(=O)[C@H](Cc2c[nH]c3ccccc23)NC(=O)[C@H]([C@@H](C)CC)NC1=O	0.7 µM	–	–
CC[C@H](C)[C@H](NC(=O)[C@H](CC(=O)O)NC(=O)[C@H](CC(C)C)NC(=O)[C@H](N)Cc1c[nH]c2ccccc12)C(=O)N[C@H](C(=O)N[C@@H](Cc1c[nH]c2ccccc12)C(=O)O)[C@@H](C)CC	8 µM	–	55 µM
CC[C@H](C)[C@H](NC(=O)[C@H](CC(=O)O)NC(=O)[C@H](CC(C)C)NC(=O)[C@@H](Cc1c[nH]c2ccccc12)NC(C)=O)C(=O)N[C@H](C(=O)N[C@@H](Cc1c[nH]c2ccccc12)C(=O)O)[C@@H](C)CC (Ac-[dW]LDIIW-OH)	1.9 µM	–	–
CC[C@H](C)[C@H](NC(=O)[C@H](CC(=O)O)NC(=O)[C@H](CC(C)C)N1C(=O)N[C@H](Cc2c[nH]c3ccccc23)C1=O)C(=O)N[C@H](C(=O)N[C@@H](Cc1c[nH]c2ccccc12)C(=O)O)[C@@H](C)CC (X1-DIIW-OH)	0.23 µM	–	6 µM

From ChEMBL document CHEMBL1133454, “Structure-activity studies of reduced-size gonadotropin-releasing hormone agonists derived from the sequence of an endothelin antagonist” (J Med Chem, 2000)
